According to ChEMBL document CHEMBL1127301, “Carbonyl-containing bisphosphonate esters as novel antiinflammatory and antiarthritic agents” (1994):
Several values for one entry are separate records, joined by “and”; a condition that tells them apart may be missing. Identical values can stand only once.

Columns and labels:
Type in all cases: functional
Mus musculus [1] = assay: Decreased wet tissue weight of DTH-GRA from mice was determined after (sc) administration of a dose of 100 mg/kg after 9 days; conditions: for inhibition in vivo at 100 mg/kg: Mus musculus, sc, 216 h
How it was run: (§1)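 Groups of 10 female CF-1 mice (25 g) were sensitized sc over the inguinal node with mBSA/Freund's incomplete adjuvant/dextran. Three weeks later, two 6 mm hydroxyapatite discs soaked in mBSA (30 mg/mL) were implanted sc in the dorsum. Drug was given sc in the scruff. After 9 days, granulomas were excised and wet/dry weights compared with vehicle controls as percent inhibition.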

Mus musculus [2] = assay: Compound was tested for the suppression of Antigen-Induced Arthritis in mice after 28days, which were dosed 100 mg/kg subcutaneously;; conditions: sc, 672 h, route subcutaneous
How it was run: (§2)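 mBSA-sensitized mice were boosted after 7 days and, 14 days later, challenged intraarticularly with 200 μg mBSA in saline in the left rear stifle. Drug in sterile saline was given sc in the scruff from day 0 on a 5-of-7-day regimen to day 28. H&E sagittal joint sections were graded 1–5 for inflammation, pannus, and cartilage/bone erosion; results are percent inhibition.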

Mus musculus [3] = assay: Compound was tested for the suppression of Antigen-Induced Arthritis in mice after 28days, at a dose of 100 mg/kg administered subcutaneously; p<0.001; conditions: sc, 672 h, route subcutaneous; how it was run: as §2
Mus musculus [4] = assay: Decreased wet tissue weight of DTH-GRA from mice was determined after (sc) administration of a dose of 200 mg/kg
How it was run: (§3)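 Groups of 10 female CF-1 mice (25 g) sensitized sc over the inguinal lymph node with mBSA emulsion (saline, Freund's incomplete adjuvant, dextran). Three weeks later, two hydroxyapatite discs (6 mm) soaked in mBSA (30 mg/mL saline) implanted sc bilaterally in the dorsum. Compound given sc in scruff of neck in saline vehicle. Granulomas excised after 9 days; wet and dry weights expressed as percent inhibition versus vehicle-dosed controls.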

Mus musculus [5] = assay: Decreased wet tissue weight of DTH-GRA from mice was determined after (sc) administration of a dose of 100 mg/kg; how it was run: as §3
Mus musculus [6] = assay: Decreased dry tissue weight of DTH-GRA from mice was determined after (sc) administration of a dose of 200 mg/kg; how it was run: as §3
Mus musculus [7] = assay: Decreased dry tissue weight of DTH-GRA from mice was determined after (sc) administration of a dose of 25 mg/kg; how it was run: as §3
Mus musculus [8] = assay: Decreased wet tissue weight of DTH-GRA from mice was determined after (sc) administration of a dose of 50 mg/kg; how it was run: as §3
Mus musculus [9] = assay: Decreased dry tissue weight of DTH-GRA from mice was determined after (sc) administration of a dose of 50 mg/kg; how it was run: as §3
Mus musculus [10] = assay: Decreased dry tissue weight of DTH-GRA from mice was determined after (sc) administration of a dose of 100 mg/kg; how it was run: as §3
Mus musculus [11] = assay: Decreased wet tissue weight of DTH-GRA from mice was determined after (sc) administration of a dose of 25 mg/kg; how it was run: as §3
Mus musculus [12] = assay: Decreased dry tissue weight of DTH-GRA from mice was determined after (sc) administration of a dose of 100 mg/kg after 9 days; conditions: 216 h; how it was run: as §1
Mus musculus [13] = assay: Compound was tested for the suppression of Antigen-Induced Arthritis in mice after 28days, at a dose of 100 mg/kg administered subcutaneously; conditions: sc, 672 h, route subcutaneous; how it was run: as §2
Mus musculus [14] = assay: Compound was tested for the suppression of Antigen-Induced Arthritis in mice after 28days, which were dosed 100 mg/kg subcutaneously; conditions: sc, 672 h, route subcutaneous; how it was run: as §2
Mus musculus [15] = assay: Compound was tested for the suppression of Antigen-Induced Arthritis in mice after 28days, at a dose of 10 mg/kg administered subcutaneously; conditions: sc, 672 h, route subcutaneous; how it was run: as §2
Mus musculus [16] = assay: Decreased wet tissue weight of DTH-GRA from mice was determined after (sc) administration of a dose of 10 mg/kg after 9 days; how it was run: as §1
Mus musculus [17] = assay: Compound was tested for the suppression of Antigen-Induced Arthritis in mice after 28 days, which were dosed 10 mg/kg subcutaneously; conditions: sc, 672 h, route subcutaneous; how it was run: as §2
Mus musculus [18] = assay: Decreased dry tissue weight of DTH-GRA from mice was determined after (sc) administration of a dose of 10 mg/kg after 9 days; how it was run: as §1
Mus musculus [19] = assay: Compound was tested for the suppression of Antigen-Induced Arthritis in mice after 28 days, at a dose of 50 mg/kg administered subcutaneously; conditions: sc, 672 h, route subcutaneous; how it was run: as §2
Mus musculus [20] = assay: Compound was tested for the suppression of Antigen-Induced Arthritis in mice after 28 days, at a dose of 25 mg/kg administered subcutaneously; conditions: sc, 672 h, route subcutaneous; how it was run: as §2

## CCOP(=O)(OCC)C(CC1CCCC(C)C1=O)P(=O)(OCC)OCC (centres undefined)
Mus musculus [1]
  inhibition in vivo at 100 mg/kg: 25%
Mus musculus [2]
  inhibition in vivo at 100 mg/kg: 46%

## CCOP(=O)(OCC)C(CC1Cc2ccccc2C1=O)P(=O)(OCC)OCC (centres undefined)
Mus musculus [1]
  inhibition in vivo at 100 mg/kg: 0%

## CCOP(=O)(OCC)C(CC(C(=O)OC)c1ccccc1)P(=O)(OCC)OCC (centres undefined)
Mus musculus [3]
  inhibition in vivo at 100 mg/kg: 38%
Mus musculus [1]
  inhibition in vivo at 100 mg/kg: 8%

## CCOP(=O)(OCC)C(CC1CCCC(c2ccccc2)C1=O)P(=O)(OCC)OCC (centres undefined)
Mus musculus [1]
  inhibition in vivo at 100 mg/kg: 50%

## O=P(O)(O)C(Cl)(Cl)P(=O)(O)O [CLODRONIC ACID]
Mus musculus [4]
  inhibition in vivo at 200 mg/kg: 55%
Mus musculus [1]
  inhibition in vivo at 100 mg/kg: 45%
Mus musculus [5]
  inhibition in vivo at 100 mg/kg: 61%
Mus musculus [6]
  inhibition in vivo at 200 mg/kg: 59%
Mus musculus [7]
  inhibition in vivo at 25 mg/kg: 45%
Mus musculus [8]
  inhibition in vivo at 50 mg/kg: 48%
Mus musculus [9]
  inhibition in vivo at 50 mg/kg: 47%
Mus musculus [10]
  inhibition in vivo at 100 mg/kg: 63%
Mus musculus [11]
  inhibition in vivo at 25 mg/kg: 45%
Mus musculus [12]
  inhibition in vivo at 100 mg/kg: 50%

## CCOP(=O)(OCC)C(CC(C(=O)c1ccc(OC)cc1)c1ccccn1)P(=O)(OCC)OCC (centres undefined)
Mus musculus [1]
  inhibition in vivo at 100 mg/kg: 34%

## CCOP(=O)(OCC)C(CC1CSc2ccc(C)cc2C1=O)P(=O)(OCC)OCC (centres undefined)
Mus musculus [1]
  inhibition in vivo at 100 mg/kg: 28%
Mus musculus [13]
  inhibition in vivo at 100 mg/kg: 21%

## CCOP(=O)(OCC)C(CC(C(=O)Nc1ccccc1)C(=O)c1ccccc1)P(=O)(OCC)OCC (centres undefined)
Mus musculus [1]
  inhibition in vivo at 100 mg/kg: 3%

## CCOP(=O)(OCC)C(CC1Sc2ccccc2C1=O)P(=O)(OCC)OCC (centres undefined)
Mus musculus [1]
  inhibition in vivo at 100 mg/kg: 27%

## CCOP(=O)(OCC)C(CC1C(=O)c2ccccc2OC1c1ccccc1)P(=O)(OCC)OCC (centres undefined)
Mus musculus [1]
  inhibition in vivo at 100 mg/kg: 46%
Mus musculus [14]
  inhibition in vivo at 100 mg/kg: 21%
Mus musculus [12]
  inhibition in vivo at 100 mg/kg: 47%

## CCOP(=O)(OCC)C(C[C@@H]1C(=O)c2ccccc2O[C@H]1c1ccccc1)P(=O)(OCC)OCC
Mus musculus [1]
  inhibition in vivo at 100 mg/kg: 67%

## CCOP(=O)(OCC)C(CC(C#N)c1cccc2ccccc12)P(=O)(OCC)OCC (centres undefined)
Mus musculus [1]
  inhibition in vivo at 100 mg/kg: 0%

## CCOC(=O)C(CC(P(=O)(OCC)OCC)P(=O)(OCC)OCC)C(=O)c1ccccc1 (centres undefined)
Mus musculus [1]
  inhibition in vivo at 100 mg/kg: 77%

## CCOP(=O)(OCC)C(CC(C#N)c1ccccn1)P(=O)(OCC)OCC (centres undefined)
Mus musculus [15]
  inhibition in vivo at 10 mg/kg: 2%

## CCOP(=O)(OCC)C(CC1C(=O)c2ccccc2SC1C)P(=O)(OCC)OCC (centres undefined)
Mus musculus [1]
  inhibition in vivo at 100 mg/kg: 33%

## CCOP(=O)(OCC)C(CC(=O)C(=O)c1ccccc1)P(=O)(OCC)OCC
Mus musculus [1]
  inhibition in vivo at 100 mg/kg: 49%
Mus musculus [16]
  Inhibition: 56% and 49% and 43% and 28%
Mus musculus [17]
  inhibition in vivo at 10 mg/kg: 12%
Mus musculus [18]
  Inhibition: 45% and 54% and 49% and 38% and 27%

## CCOP(=O)(OCC)C1(P(=O)(OCC)OCC)CC(C(=O)c2ccccc2)=NN1
Mus musculus [1]
  inhibition in vivo at 100 mg/kg: 31%

## CCOP(=O)(OCC)C(CC(C(=O)OC)c1ccccc1O)P(=O)(OCC)OCC (centres undefined)
Mus musculus [1]
  inhibition in vivo at 100 mg/kg: 5%

## CCOP(=O)(OCC)C(CC1COc2ccccc2C1=O)P(=O)(OCC)OCC (centres undefined)
Mus musculus [1]
  inhibition in vivo at 100 mg/kg: 67%

## CCOP(=O)(OCC)C(CC(C#N)c1cccs1)P(=O)(OCC)OCC (centres undefined)
Mus musculus [1]
  inhibition in vivo at 100 mg/kg: 40%

## CCOP(=O)(OCC)C(CC(C(=O)c1ccccc1)c1ccccc1)P(=O)(OCC)OCC (centres undefined)
Mus musculus [19]
  inhibition in vivo at 50 mg/kg: 53%
Mus musculus [20]
  inhibition in vivo at 25 mg/kg: 55%
Mus musculus [1]; 100 mg/kg
  Inhibition: 51% and 44% and 35%
Mus musculus [1]
  inhibition in vivo at 100 mg/kg: 48%
Mus musculus [14]
  inhibition in vivo at 100 mg/kg: 52%
Mus musculus [18]
  Inhibition: 57% and 48% and 38%

## CCOP(=O)(OCC)C(C[C@H]1C(=O)c2ccccc2O[C@H]1c1ccccc1)P(=O)(OCC)OCC
Mus musculus [1]
  inhibition in vivo at 100 mg/kg: 0%
